Assay results: PMC8921320 (The Journal of Biological Chemistry, 2022)
pKd: −log10 of the molar value. Several values for one entry are separate records, joined by “and”; a condition that tells them apart may be missing. Equal values may be shown once. Read-outs that look alike come from different tables or passages of the source. Square brackets hold non-standard residues; d marks the D form. Peptide text beside a SMILES is read from it. Orn(N5-OH,N5-Ac) = CC(=O)N(O)CCC[C@H](N)C(=O)O

Columns and labels:
EcoFepA [1] = molecular target: T1, EcoFepA (Escherichia coli, UniProt P05825, A720C); test: Fluorescence quenching binding, EcoFepA-FM sensor
T1 sequence (P05825 23-746 A720C): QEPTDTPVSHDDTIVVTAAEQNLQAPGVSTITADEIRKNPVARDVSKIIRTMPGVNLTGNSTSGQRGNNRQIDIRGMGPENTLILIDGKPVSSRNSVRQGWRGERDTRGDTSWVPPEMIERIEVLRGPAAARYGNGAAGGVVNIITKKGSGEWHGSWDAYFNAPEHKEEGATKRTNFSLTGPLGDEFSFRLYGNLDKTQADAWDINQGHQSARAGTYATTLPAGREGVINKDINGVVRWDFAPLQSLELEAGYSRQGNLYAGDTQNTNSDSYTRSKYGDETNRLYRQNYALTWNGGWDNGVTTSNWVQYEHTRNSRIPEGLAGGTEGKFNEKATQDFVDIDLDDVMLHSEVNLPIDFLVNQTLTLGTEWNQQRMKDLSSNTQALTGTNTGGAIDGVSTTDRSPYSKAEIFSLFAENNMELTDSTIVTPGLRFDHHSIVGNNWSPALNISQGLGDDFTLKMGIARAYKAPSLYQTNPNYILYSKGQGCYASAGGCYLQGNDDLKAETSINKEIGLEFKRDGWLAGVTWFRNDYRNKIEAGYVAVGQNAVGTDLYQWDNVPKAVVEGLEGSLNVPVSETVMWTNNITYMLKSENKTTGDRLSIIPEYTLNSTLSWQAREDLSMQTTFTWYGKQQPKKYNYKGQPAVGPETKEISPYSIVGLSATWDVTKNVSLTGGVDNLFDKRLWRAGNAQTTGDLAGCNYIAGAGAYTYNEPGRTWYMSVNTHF

EcoFepB = molecular target: T2, EcoFepB (Escherichia coli, UniProt P0AEL6, T297C); test: Fluorescence quenching binding, purified EcoFepB-FM sensor
T2 sequence (P0AEL6 27-318 T297C): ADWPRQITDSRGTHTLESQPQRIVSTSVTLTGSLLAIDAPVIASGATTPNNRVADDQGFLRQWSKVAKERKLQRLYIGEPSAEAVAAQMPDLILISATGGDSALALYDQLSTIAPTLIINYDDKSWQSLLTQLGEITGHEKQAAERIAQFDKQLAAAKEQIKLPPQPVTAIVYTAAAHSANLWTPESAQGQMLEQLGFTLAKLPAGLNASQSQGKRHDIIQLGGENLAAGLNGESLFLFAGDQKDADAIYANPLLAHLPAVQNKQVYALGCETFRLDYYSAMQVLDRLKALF
In short: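 His-tagged T297C FepB expressed from pET28 in E. coli and purified by metal affinity chromatography. Labeled with 5 μM fluorescein maleimide at pH 6.77 for 15 min, then repurified by gel filtration. Apo or ferric siderophores added at increasing concentrations, with three quenching determinations per concentration. Mean values fitted to a single-site binding model to give KD.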

AbaFepA = format: binding, Acinetobacter baumannii
EcoCir = test: Fluorescence quenching binding, EcoCir-FM sensor; design: species or system Escherichia coli
In short: (§1)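 Cys-mutant receptor made in E. coli hosts (entA, tonB+ or ΔtonB) grown in iron-deficient MOPS at 37 °C to late exponential phase. Cells washed in 50 mM NaHPO₄ pH 6.7, labeled in situ with 5 μM fluorescein maleimide for 15 min at 37 °C, quenched with 100 μM β-mercaptoethanol, then resuspended in PBS + 0.2% glucose. Binding used 2.5 × 10⁷ cells in 2 ml, stirred at 37 °C. Iron complex added stepwise; 520 nm emission quenching read in triplicate; 1-F/F₀ vs [ligand] fitted to single-site model for KD.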

AbaPirA = test: Fluorescence quenching binding, AbaPirA-FM sensor; design: species or system Acinetobacter baumannii
In short: as §1

EcoFiu = test: Fluorescence quenching binding, EcoFiu-FM sensor; design: species or system Escherichia coli
In short: as §1

AbaPiuA = test: Fluorescence quenching binding, AbaPiuA-FM sensor; design: species or system Acinetobacter baumannii
In short: as §1

KpnIroN [2] = molecular target: T3, KpnIroN (Klebsiella pneumoniae, UniProt A0ACD7U953, T234C); test: Fluorescence quenching binding, KpnIroN-FM sensor
T3 sequence (A0ACD7U953 25-724 T234C): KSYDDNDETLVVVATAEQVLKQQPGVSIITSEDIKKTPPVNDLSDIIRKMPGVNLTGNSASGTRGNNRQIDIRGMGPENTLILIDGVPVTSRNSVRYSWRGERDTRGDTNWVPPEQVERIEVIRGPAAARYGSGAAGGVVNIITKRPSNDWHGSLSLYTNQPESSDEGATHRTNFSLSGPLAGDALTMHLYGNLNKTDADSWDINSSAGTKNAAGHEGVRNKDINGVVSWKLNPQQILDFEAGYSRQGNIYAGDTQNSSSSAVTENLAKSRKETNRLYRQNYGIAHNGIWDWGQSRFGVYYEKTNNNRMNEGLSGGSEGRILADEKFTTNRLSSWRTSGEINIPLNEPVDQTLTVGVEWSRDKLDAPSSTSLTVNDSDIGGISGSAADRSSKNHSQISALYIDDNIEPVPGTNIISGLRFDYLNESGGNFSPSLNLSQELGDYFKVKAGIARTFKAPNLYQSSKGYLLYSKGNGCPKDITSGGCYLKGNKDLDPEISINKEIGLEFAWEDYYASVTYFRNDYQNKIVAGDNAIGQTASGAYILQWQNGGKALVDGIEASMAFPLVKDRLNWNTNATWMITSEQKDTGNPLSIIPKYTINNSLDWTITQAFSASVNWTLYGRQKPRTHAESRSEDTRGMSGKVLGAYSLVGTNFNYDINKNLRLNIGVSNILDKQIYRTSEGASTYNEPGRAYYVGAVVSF
In short: as §1

EcoIutA = molecular target: T4, EcoIutA (Escherichia coli, UniProt B7LI14, T574C); test: Fluorescence quenching binding, EcoIutA-FM sensor
T4 sequence (B7LI14 26-733 T574C): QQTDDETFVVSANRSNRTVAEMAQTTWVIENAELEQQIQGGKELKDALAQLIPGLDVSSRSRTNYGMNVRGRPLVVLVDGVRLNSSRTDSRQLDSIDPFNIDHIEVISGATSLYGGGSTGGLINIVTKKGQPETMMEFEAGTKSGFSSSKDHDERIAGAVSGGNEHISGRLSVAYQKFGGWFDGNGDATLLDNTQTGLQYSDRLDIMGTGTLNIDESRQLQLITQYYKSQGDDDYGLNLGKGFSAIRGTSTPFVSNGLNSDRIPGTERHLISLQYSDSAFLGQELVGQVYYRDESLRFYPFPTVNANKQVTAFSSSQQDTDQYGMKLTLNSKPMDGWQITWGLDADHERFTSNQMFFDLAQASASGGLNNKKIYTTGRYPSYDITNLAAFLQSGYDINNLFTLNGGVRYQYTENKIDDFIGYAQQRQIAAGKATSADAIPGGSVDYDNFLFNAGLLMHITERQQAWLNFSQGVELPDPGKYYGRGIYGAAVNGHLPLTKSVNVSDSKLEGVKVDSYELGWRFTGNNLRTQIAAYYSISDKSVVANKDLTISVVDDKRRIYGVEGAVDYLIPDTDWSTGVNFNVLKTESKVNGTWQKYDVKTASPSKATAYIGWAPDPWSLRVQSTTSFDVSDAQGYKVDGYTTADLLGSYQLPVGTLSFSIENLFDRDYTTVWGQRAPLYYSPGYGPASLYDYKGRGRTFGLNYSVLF

[3] = molecular target: human siderocalin (HsaSCN) (Homo sapiens, UniProt P80188, Q148C); test: Fluorescence quenching binding, purified HsaSCN-FM sensor; conditions: HsaSCN-FM (Q128C), purified protein
PaeFpvA = molecular target: T5, PaeFpvA (Pseudomonas aeruginosa, UniProt P48632, T660C); test: Fluorescence quenching binding, PaeFpvA-FM sensor
T5 sequence (P48632 44-815 T660C): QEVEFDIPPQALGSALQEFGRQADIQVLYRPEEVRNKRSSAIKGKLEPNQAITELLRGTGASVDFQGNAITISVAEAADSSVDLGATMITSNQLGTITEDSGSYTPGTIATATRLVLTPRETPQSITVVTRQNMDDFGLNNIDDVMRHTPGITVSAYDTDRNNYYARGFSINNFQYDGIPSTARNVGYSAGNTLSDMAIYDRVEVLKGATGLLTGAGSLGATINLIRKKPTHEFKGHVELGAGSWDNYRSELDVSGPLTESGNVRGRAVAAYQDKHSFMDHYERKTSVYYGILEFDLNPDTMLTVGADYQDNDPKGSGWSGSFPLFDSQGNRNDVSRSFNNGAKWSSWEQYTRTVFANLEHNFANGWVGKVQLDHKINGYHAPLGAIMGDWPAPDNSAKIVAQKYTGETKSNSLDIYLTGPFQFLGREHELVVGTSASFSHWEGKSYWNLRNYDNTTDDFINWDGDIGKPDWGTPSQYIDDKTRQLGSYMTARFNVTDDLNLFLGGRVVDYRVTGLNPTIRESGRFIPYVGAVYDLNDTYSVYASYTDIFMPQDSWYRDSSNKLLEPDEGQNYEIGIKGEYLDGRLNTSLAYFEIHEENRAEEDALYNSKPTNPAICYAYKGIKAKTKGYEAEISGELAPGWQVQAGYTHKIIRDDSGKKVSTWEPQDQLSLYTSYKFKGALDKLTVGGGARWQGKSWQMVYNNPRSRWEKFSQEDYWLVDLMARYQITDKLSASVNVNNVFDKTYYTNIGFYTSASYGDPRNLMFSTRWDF
In short: as §1

EcoFepA [4] = molecular target: T1, EcoFepA; conditions: cited from earlier work
KpnIroN [5] = molecular target: T3, KpnIroN; conditions: cited from earlier work
[6] = tested on: Iron-deficient Gram-negative bacteria, with maximally expressed chromosomal FepA; conditions: cited from earlier work
KpnFyuA = KpnFyuA (Klebsiella pneumoniae, UniProt A4GZD6, S653C); test: Fluorescence quenching binding, KpnFyuA-FM sensor; conditions: 50% quenching

Chain of human siderocalin (HsaSCN) (P80188 21-198 Q148C): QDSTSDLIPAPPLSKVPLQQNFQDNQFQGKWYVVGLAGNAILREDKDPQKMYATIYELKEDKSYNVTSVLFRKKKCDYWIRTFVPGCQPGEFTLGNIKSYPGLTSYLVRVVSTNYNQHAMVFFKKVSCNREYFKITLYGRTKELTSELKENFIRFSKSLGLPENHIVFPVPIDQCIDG

O=C(N[C@H]1COC(=O)[C@@H](NC(=O)c2cccc(O)c2O)COC(=O)[C@@H](NC(=O)c2cccc(O)c2O)COC1=O)c1cccc(O)c1O [Ent, enterobactin]
pKd (EcoFepA [1]): 7.57 | binding (in words) (EcoFepB): bound

CC(C)(O/N=C(\C(=O)N[C@@H]1C(=O)N2C(C(=O)[O-])=C(C[N+]3(CCNC(=O)c4ccc(O)c(O)c4Cl)CCCC3)CS[C@H]12)c1csc(N)n1)C(=O)O [FDC, cefidericol]
binding (in words) (AbaFepA): bound | binding (in words) (EcoCir): bound | binding (in words) (AbaPirA): bound | binding (in words) (EcoFiu): bound | binding (in words) (AbaPiuA): bound | binding (in words) (KpnIroN [2]): bound

CC(=O)N([O-])CCC[C@@H]1NC(=O)CNC(=O)CNC(=O)CNC(=O)[C@H](CCCN([O-])C(C)=O)NC(=O)[C@H](CCCN([O-])C(C)=O)NC1=O.[Fe+3] [Fc, ferrichrome] (cyclo(GGG[Orn(N5-OH,N5-Ac)][Orn(N5-OH,N5-Ac)][Orn(N5-OH,N5-Ac)]))
binding (in words) (EcoIutA): did not measurably bind | pKd [3]: 6.96

CC(=O)N(O)CCCC[C@H](NC(=O)CC(O)(CC(=O)N[C@@H](CCCCN(O)C(C)=O)C(=O)O)C(=O)O)C(=O)O.[Fe+3] [FeAbn, ferric aerobactin]
pKd (EcoIutA; EcoIutA-FM sensor, fluorescence quenching): 8.22

O=C(O)c1cccc(O)c1O.[Fe+3] [FeDHB]
binding (in words) (EcoFiu): did not bind | binding (in words) (PaeFpvA): weakly bound | binding (in words) (EcoFepB): bound | pKd [3]: 6.48

O=C(N[C@H]1COC(=O)[C@@H](NC(=O)c2cccc(O)c2O)COC(=O)[C@@H](NC(=O)c2cccc(O)c2O)COC1=O)c1cccc(O)c1O.[Fe+3] [FeEnt, ferric enterobactin]
fold higher affinity for FeEnt than for FeGEnt (EcoFepA [1]; EcoFepA-FM): ~300 fold | pKd (AbaFepA; AbaFepA-FM sensor, fluorescence quenching): ~7.60 and 7.77 | binding (in words) (EcoCir): bound | binding (in words) (EcoFiu): bound | binding (in words) (PaeFpvA): weakly bound | pKd (EcoFepB; EcoFepB-FM (T297C), purified protein): 4.37 | fold less affinity than EcoFepA (EcoFepB; FeEnt, EcoFepB-FM vs EcoFepA): about 100 fold | pKd [3]: 7.92 to 8.00 | pKd (EcoFepA [4]; ref 53, 68, 69, 70): 9.40 to 10.00 | pKd (EcoFepA [4]; ref 53): 9.40 | pKd (KpnIroN [5]): 9.40 | transport rate [6]: ~50 pmol/10^9 cells/min

CC(C)(C1=N[C@@](C)(C(=O)O)CS1)[C@H](O)[C@@H]1CS[C@H]([C@H]2CSC(c3ccccc3O)=N2)N1.[Fe+3] [FeYbt]
pKd (KpnFyuA): 9.00 | pKd [3]: 4.96
